# Experimental data as given in publication PMC11539713 (Malaria Journal, 2024).
# Several values for one entry are separate records, joined by “and”; a condition that tells them apart may be missing. Identical values can stand only once. Like-named read-outs stand apart in the source and are kept apart here.
# Legend:
# CYP enzymes = assay: Enzyme phenotyping with; format: in vitro ADME, human; conditions: for Effect of inhibitor on formation of ART-M in HLMs: ART 1 μM, HLMs 1 mg/mL, 1 mM 1-ABT, 1 μM ketoconazole
# Pf3D7 [1] = assay: In vitro drug susceptibility, SYBR Green I fluorometric method, Pf3D7; format: cell-based; conditions: Plasmodium falciparum
# Procedure, shortened: (§1)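 Synchronous ring-stage P. falciparum culture at final 0.5% parasitaemia and 2% haematocrit, exposed to test compound. Chloroquine served as positive control and 0.1% DMSO as negative control. Growth was read by SYBR Green I fluorescence. MIC50/MIC90 came from nonlinear regression of log-transformed concentrations, averaged over two independent experiments each run in duplicate.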
# PfDd2 [2] = assay: In vitro drug susceptibility, SYBR Green I fluorometric method, PfDd2; format: cell-based; conditions: Plasmodium falciparum
# Procedure, shortened: as §1
# [3] = Enzyme kinetics of ART metabolism in human liver microsomes; format: in vitro ADME; conditions: HLMs 0.5 mg/mL; for microsomal CLint: CLint,H, Vmax/Km, 15 min
# [4] = format: in vivo, human; conditions: for fAUC0-t: area under the free plasma concentration–time curve; for fCmax: maximum free plasma concentration
# Procedure, shortened: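 Subjects were six healthy non-smoking men, 20–26 y, BMI 20–25 kg/m2. Each received oral test compound 125 mg plus piperaquine 750 mg per dose over two days. Venous blood was drawn 0–48 h, and plasma was stored at −80 °C. Samples were prepared by acetonitrile precipitation with deuterated internal standard and analysed by LC-HRMS. Non-compartmental analysis used observed Cmax/Tmax, AUC0-t by linear trapezoidal rule, and CL/F = dose/AUC0-t.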
# [5] = Plasma protein binding by ultrafiltration; format: in vitro ADME; conditions: human, pooled human plasma
# Pf3D7 [6] = conditions: cited from earlier work
# PfDd2 [7] = conditions: cited from earlier work
# [8] = cited from earlier work
# CYP3A = conditions: read-out: Inhibition constant Ki of CYP3A; cited from earlier work
# [9] = cited from earlier work; remark: listed apart in the source
# [10] = read-out: Antiplasmodial activity (literature data)
smiles,measurement,setting,value
Nn1nnc2ccccc21 [1-ABT],Effect of inhibitor on formation of ART-M in HLMs,CYP enzymes,completely inhibited
same,Effect of inhibitor on formation of trace metabolite isomer M1,CYP enzymes; ART in HLMs,inhibited completely
"C[C@@H]1CC[C@H]2[C@@H](C)C(=O)O[C@@H]3O[C@@]4(C)CC[C@@H]1[C@]32OO4 [ART, Artemisinin]",MIC50,Pf3D7 [1],0.0101 µM
same,MIC90,Pf3D7 [1],0.0139 ± 0.0005 µM
same,MIC50,PfDd2 [2],0.0204 µM
same,MIC90,PfDd2 [2],0.0384 ± 0.0009 µM
same,microsomal CLint,[3]; formation of ART-M,27.6 µL/min/mg
same,microsomal CLint,[3]; substrate depletion,30.3 µL/min/mg
same,Km at 15 min,"[3]; Km, substrate depletion",23.8 µM
same,fAUC0-t,[4]; Day-1,155.6 ± 27.6 nmol/L⋅h
same,fCmax,[4]; Day-1,51.8 nM and 51.8 ± 18.0 nM
same,fAUC0-t,[4]; Day-2,113.0 ± 20.1 nmol/L⋅h
same,fCmax,[4]; Day-2,43.1 ± 10.5 nM
same,CL/F,"[4]; male, human, plasma, oral, CL/F, Day-1, dose/AUC0-t",183 mL/min/kg
same,Tmax,"[4]; male, human, plasma, oral, Tmax, Day-1",1 h
same,half-life,"[4]; male, human, plasma, oral, t1/2, Day-1",1.7 h
same,Cmax,"[4]; male, human, plasma, po, Cmax, after the first oral dose, plasma",207 nM
same,fraction unbound at 0.6 μM,[5],0.251
same,IC50,Pf3D7 [6]; [10],10 to 30 nM
same,IC50,PfDd2 [7]; [10],10 to 30 nM
same,Bioavailability,[8],~ 30%
same,Elimination half-life t1/2,[8],~ 2 h
"CCN(CC)CCCC(C)Nc1ccnc2cc(Cl)ccc12 (stereo not shown) [CQ, Chloroquine diphosphate]",MIC50,Pf3D7 [1],0.0106 µM
same,MIC90,Pf3D7 [1],0.0163 ± 0.0031 µM
same,MIC50,PfDd2 [2],0.0938 µM
same,MIC50 (reported data),Pf3D7 [6],0.005 to 0.04 µM
same,MIC50 (reported data),PfDd2 [7],0.062 to 0.1354 µM
C[C@H]1[C@@H](O)O[C@@H]2O[C@@]3(C)CC[C@H]4[C@H](C)CC[C@@H]1[C@@]24OO3 [dihydroartemisinin],MIC50,PfDd2 [7],~ 1.0 nM
CC(=O)N1CCN(c2ccc(OCC3COC(Cn4ccnc4)(c4ccc(Cl)cc4Cl)O3)cc2)CC1 (stereo not shown) [ketoconazole],Effect of inhibitor on formation of ART-M in HLMs,CYP enzymes,completely inhibited
Clc1ccc2c(N3CCN(CCCN4CCN(c5ccnc6cc(Cl)ccc56)CC4)CC3)ccnc2c1 [piperaquine],Ki,CYP3A,680 nM
same,Plasma protein binding,[9],97.4%
